According to ChEMBL document CHEMBL1629713, “Discovery of benzoylisoindolines as a novel class of potent, selective and orally active GlyT1 inhibitors” (Bioorg Med Chem Lett, 2010):
≈ marks a conversion by molar mass, not a printed value.

Assays:
[1] = molecular target: T1, Sodium- and chloride-dependent glycine transporter 2 (Homo sapiens, UniProt Q9Y345); test: Inhibition of human GlyT2 expressed in CHO cells assessed as inhibition of [3H]glycine uptake by liquid scintillation counting; format: cell-based
T1 sequence (Q9Y345 whole entry): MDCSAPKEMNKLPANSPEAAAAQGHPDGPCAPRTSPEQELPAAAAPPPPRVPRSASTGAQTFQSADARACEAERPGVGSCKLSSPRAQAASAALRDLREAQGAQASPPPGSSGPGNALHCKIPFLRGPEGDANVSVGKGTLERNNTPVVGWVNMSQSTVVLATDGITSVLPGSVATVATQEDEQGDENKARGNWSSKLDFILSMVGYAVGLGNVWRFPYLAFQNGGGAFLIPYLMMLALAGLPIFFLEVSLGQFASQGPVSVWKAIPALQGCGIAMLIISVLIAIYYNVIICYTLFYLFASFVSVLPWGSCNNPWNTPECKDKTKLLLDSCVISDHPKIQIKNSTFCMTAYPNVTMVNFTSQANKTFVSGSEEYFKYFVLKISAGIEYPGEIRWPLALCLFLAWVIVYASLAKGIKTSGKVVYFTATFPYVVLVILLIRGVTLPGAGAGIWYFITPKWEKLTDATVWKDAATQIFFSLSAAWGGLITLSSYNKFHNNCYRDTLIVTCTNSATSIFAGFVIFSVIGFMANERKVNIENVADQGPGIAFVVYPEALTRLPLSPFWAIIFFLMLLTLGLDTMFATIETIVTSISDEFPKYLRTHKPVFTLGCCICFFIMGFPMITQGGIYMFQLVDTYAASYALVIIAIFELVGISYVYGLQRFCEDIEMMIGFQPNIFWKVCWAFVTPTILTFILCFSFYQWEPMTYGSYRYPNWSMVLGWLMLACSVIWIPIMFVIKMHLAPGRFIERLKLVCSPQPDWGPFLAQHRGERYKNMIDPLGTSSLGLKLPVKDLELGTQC
How it was run: (§1)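 [3H]-glycine uptake inhibition in cells transfected with human GlyT1 or human GlyT2 cDNA. EC50 values averaged from at least two independent experiments.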

[2] = molecular target: T2, Sodium- and chloride-dependent glycine transporter 1 (Homo sapiens, UniProt P48067); test: Inhibition of human GlyT1 expressed in CHO cells assessed as inhibition of [3H]glycine uptake by liquid scintillation counting; format: cell-based; how it was run: as §1
T2 sequence (P48067 whole entry): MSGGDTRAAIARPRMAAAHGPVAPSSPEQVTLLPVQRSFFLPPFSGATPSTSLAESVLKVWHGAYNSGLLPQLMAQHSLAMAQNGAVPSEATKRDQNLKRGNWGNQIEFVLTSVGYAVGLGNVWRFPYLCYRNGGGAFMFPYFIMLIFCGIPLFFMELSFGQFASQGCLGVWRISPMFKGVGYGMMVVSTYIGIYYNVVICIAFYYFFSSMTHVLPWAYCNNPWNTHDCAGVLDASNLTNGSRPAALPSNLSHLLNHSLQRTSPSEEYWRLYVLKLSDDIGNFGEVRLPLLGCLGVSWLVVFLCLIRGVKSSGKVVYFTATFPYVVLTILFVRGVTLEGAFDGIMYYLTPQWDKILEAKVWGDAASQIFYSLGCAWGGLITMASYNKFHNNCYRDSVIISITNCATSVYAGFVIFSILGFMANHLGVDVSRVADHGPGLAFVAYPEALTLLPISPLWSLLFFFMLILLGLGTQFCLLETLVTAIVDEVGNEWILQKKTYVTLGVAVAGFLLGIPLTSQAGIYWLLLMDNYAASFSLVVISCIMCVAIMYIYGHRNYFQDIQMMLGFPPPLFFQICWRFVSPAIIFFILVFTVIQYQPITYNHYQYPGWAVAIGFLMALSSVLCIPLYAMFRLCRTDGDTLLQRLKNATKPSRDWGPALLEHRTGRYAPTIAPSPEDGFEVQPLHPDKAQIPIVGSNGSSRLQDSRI

[3] = Aqueous solubility of the compound by lyophilisate solubility assay; format: physicochemical; settings: buffer
How it was run: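 LYSA: compound in DMSO solution lyophilized, then dissolved in 0.05 M phosphate buffer pH 6.5, stirred 1 h and shaken 2 h; solubility in µg/ml.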

[4] = Permeability of the compound by PAMPA; format: ADME; settings: read-out: permeability
How it was run: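 PAMPA: permeation constant Pe (10^-6 cm/s) measured through artificial membranes.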

Mus musculus = test: Antipsychotic activity in po dosed mouse assessed as inhibition of L-687414-induced hyperlocomotion after 60 mins; format: functional; settings: 1 h, read-out: ID50 (the source's name)
How it was run: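 Mice given compound orally, n = 8 per group; hyperlocomotion induced by L-687,414. Horizontal activity counts recorded over a 60-min period and reported as group means. ID50 (mg/kg) derived from dose-dependent inhibition of the L-687,414-induced response.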

hERG (KCNH2) = hERG (KCNH2) (Homo sapiens, UniProt Q12809); test: Inhibition of human ERG at 10 uM by patch clamp assay
How it was run: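 hERG block measured by patch clamp at 10 µM; values averaged from at least two independent experiments.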

hERG (KCNH2), sequence (Q12809 whole entry): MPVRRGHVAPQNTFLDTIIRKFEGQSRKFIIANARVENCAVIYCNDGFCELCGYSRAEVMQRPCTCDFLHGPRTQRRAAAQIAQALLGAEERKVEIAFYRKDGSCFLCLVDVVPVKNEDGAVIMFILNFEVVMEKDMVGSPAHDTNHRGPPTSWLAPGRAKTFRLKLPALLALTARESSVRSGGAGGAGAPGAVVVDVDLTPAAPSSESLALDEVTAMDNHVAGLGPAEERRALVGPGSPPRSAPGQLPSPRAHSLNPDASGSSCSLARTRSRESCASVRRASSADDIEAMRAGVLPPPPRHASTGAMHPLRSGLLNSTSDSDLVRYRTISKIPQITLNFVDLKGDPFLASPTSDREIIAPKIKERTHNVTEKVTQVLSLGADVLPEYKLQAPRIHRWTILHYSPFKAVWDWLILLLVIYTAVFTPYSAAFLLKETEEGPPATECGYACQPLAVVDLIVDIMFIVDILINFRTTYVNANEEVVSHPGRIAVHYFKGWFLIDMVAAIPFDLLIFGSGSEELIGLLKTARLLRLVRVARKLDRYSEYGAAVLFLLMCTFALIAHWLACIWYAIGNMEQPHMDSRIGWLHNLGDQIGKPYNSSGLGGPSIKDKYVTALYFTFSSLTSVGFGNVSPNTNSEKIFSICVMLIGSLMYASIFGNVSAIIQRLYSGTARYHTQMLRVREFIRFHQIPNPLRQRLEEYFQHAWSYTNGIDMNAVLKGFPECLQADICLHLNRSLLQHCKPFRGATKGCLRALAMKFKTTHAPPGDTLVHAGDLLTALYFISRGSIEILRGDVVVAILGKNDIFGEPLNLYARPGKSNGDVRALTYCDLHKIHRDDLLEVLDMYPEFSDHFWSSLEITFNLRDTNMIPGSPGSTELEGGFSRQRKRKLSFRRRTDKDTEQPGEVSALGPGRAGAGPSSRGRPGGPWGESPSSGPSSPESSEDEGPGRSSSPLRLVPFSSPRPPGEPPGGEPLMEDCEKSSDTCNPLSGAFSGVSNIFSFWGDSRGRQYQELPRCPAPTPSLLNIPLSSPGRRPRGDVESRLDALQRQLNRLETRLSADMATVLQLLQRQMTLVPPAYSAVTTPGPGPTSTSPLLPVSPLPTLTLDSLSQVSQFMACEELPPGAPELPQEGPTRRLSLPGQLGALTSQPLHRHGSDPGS

`CS(=O)(=O)c1ccc(OCc2ccccc2)c(C(=O)N2Cc3cc(C(F)(F)F)cnc3C2)c1` showed an EC50 [1] greater than 30000 nM, an EC50 [2] of 805 nM and a solubility [3] of 72 µg/mL (≈ 151 µM). It also gave a Papp [4] of 0.8 ×10⁻⁶ cm/s.

`C[C@H](Oc1ccc(S(C)(=O)=O)cc1C(=O)N1Cc2ccc(-c3ccncc3)cc2C1)C(F)(F)F` gave an EC50 [1] greater than 30000 nM, an EC50 [2] of 17 nM and a solubility [3] of 25 µg/mL (≈ 51 µM). The ED50 (Mus musculus) was 3 mg/kg, the Papp [4] was 4.2 ×10⁻⁶ cm/s and the inhibition at 10 µM (hERG (KCNH2)) was 58%.

Work on `C[C@H](Oc1ccc(S(C)(=O)=O)cc1C(=O)N1Cc2ccccc2C1)C(F)(F)F` yielded an EC50 [1] greater than 30000 nM, an EC50 [2] of 2540 nM and a solubility [3] of less than 1 µg/mL. The Papp [4] was 0.8 ×10⁻⁶ cm/s.

For `C[C@H](Oc1ccc(S(C)(=O)=O)cc1C(=O)N1Cc2ccc(-c3ccccn3)cc2C1)C(F)(F)F`, the EC50 [1] was greater than 30000 nM, the EC50 [2] was 84 nM and the solubility [3] was 30 µg/mL (≈ 61.2 µM). The Papp [4] was 0.8 ×10⁻⁶ cm/s.

For `CC(C)COc1ccc(S(C)(=O)=O)cc1C(=O)N1Cc2cc(C(F)(F)F)cnc2C1`, the EC50 [1] was greater than 30000 nM, the EC50 [2] was 30 nM and the solubility [3] was 445 µg/mL (≈ 1010 µM). It also gave a Papp [4] of 5.5 ×10⁻⁶ cm/s and an inhibition at 10 µM (hERG (KCNH2)) of 37%.

Work on `CS(=O)(=O)c1ccc(N2CCOCC2)c(C(=O)N2Cc3cc(C(F)(F)F)cnc3C2)c1` yielded an EC50 [1] greater than 30000 nM, an EC50 [2] of 3000 nM and a solubility [3] of 495 µg/mL (≈ 1090 µM). The Papp [4] was 0.9 ×10⁻⁶ cm/s.

With `CS(=O)(=O)c1ccc(-c2ccc(F)cc2)c(C(=O)N2Cc3ccc(C4CCOCC4)cc3C2)c1` the EC50 [1] was greater than 30000 nM, the EC50 [2] was 16 nM and the solubility [3] was 15 µg/mL (≈ 31.3 µM). It also gave an ED50 (Mus musculus) of 0.3 mg/kg, a Papp [4] of 1.4 ×10⁻⁶ cm/s and an inhibition at 10 µM (hERG (KCNH2)) of 36%.

Compound `COc1ccc2c(c1)CN(C(=O)c1cc(S(C)(=O)=O)ccc1O[C@@H](C)C(F)(F)F)C2` has an EC50 [1] greater than 30000 nM, an EC50 [2] of 180 nM and a solubility [3] of 46 µg/mL (≈ 104 µM). It also gave a Papp [4] of 2.7 ×10⁻⁶ cm/s.

Work on `CS(=O)(=O)c1ccc(OCCC(F)(F)F)c(C(=O)N2Cc3cc(C(F)(F)F)cnc3C2)c1` yielded an EC50 [1] greater than 30000 nM, an EC50 [2] of 111 nM and a solubility [3] of 513 µg/mL (≈ 1060 µM). For the same compound, the ED50 (Mus musculus) was 3 mg/kg and the Papp [4] was 4.3 ×10⁻⁶ cm/s.

`CS(=O)(=O)c1ccc(-c2ccc(F)c(F)c2)c(C(=O)N2Cc3cc(C(F)(F)F)cnc3C2)c1` showed an EC50 [1] greater than 30000 nM, an EC50 [2] of 30 nM and a solubility [3] of 42 µg/mL (≈ 87.1 µM). For the same compound, the ED50 (Mus musculus) was 1 mg/kg, the Papp [4] was 6.4 ×10⁻⁶ cm/s and the inhibition at 10 µM (hERG (KCNH2)) was 38%.

`C[C@H](Oc1ccc(S(C)(=O)=O)cc1C(=O)N1Cc2ccc(N3CCCC3)cc2C1)C(F)(F)F` gave an EC50 [1] of 14300 nM, an EC50 [2] of 180 nM and a solubility [3] of less than 1 µg/mL. The Papp [4] was 0.8 ×10⁻⁶ cm/s.

Compound `C[C@H](Oc1ccc(S(C)(=O)=O)cc1C(=O)N1Cc2ccc(C3CCCCO3)cc2C1)C(F)(F)F` (stereo partly drawn) has an EC50 [1] greater than 30000 nM, an EC50 [2] of 205 nM and a solubility [3] of less than 1 µg/mL. The Papp [4] was 0.9 ×10⁻⁶ cm/s.

Work on `COc1cccc2c1CN(C(=O)c1cc(S(C)(=O)=O)ccc1O[C@@H](C)C(F)(F)F)C2` yielded an EC50 [1] greater than 30000 nM, an EC50 [2] of 1940 nM and a solubility [3] of 85 µg/mL (≈ 192 µM). For the same compound, the Papp [4] was 4.8 ×10⁻⁶ cm/s.

For `CS(=O)(=O)c1ccc(OCCC(F)(F)F)c(C(=O)N2Cc3ccc(C4CCOCC4)cc3C2)c1`, the EC50 [1] was greater than 30000 nM, the EC50 [2] was 137 nM and the solubility [3] was 334 µg/mL (≈ 671 µM). The Papp [4] was 4.1 ×10⁻⁶ cm/s.

`C[C@H](Oc1ccc(S(C)(=O)=O)cc1C(=O)N1Cc2ccc(N3CCN(C)CC3)cc2C1)C(F)(F)F` gave an EC50 [1] greater than 30000 nM, an EC50 [2] of 2080 nM and a solubility [3] of 490 µg/mL (≈ 958 µM). It also gave a Papp [4] of 1.5 ×10⁻⁶ cm/s.

Compound `C[C@H](Oc1ccc(S(C)(=O)=O)cc1C(=O)N1Cc2ccc(C(F)(F)F)nc2C1)C(F)(F)F` has an EC50 [1] greater than 30000 nM, an EC50 [2] of 250 nM and a solubility [3] of 429 µg/mL (≈ 889 µM). For the same compound, the Papp [4] was 5.5 ×10⁻⁶ cm/s.

Work on `Cc1cccc2c1CN(C(=O)c1cc(S(C)(=O)=O)ccc1O[C@@H](C)C(F)(F)F)C2` yielded an EC50 [1] greater than 30000 nM, an EC50 [2] of 3360 nM and a solubility [3] of 73 µg/mL (≈ 171 µM). The Papp [4] was 4.2 ×10⁻⁶ cm/s.

`C[C@H](Oc1ccc(S(C)(=O)=O)cc1C(=O)N1Cc2ccc(N3CCOCC3)cc2C1)C(F)(F)F` gave an EC50 [1] greater than 30000 nM, an EC50 [2] of 275 nM and a solubility [3] of 355 µg/mL (≈ 712 µM). The Papp [4] was 4.3 ×10⁻⁶ cm/s.

Compound `C[C@H](Oc1ccc(S(C)(=O)=O)cc1C(=O)N1Cc2cnc(C(F)(F)F)cc2C1)C(F)(F)F` has an EC50 [1] greater than 30000 nM, an EC50 [2] of 132 nM and a solubility [3] of 470 µg/mL (≈ 974 µM). For the same compound, the Papp [4] was 3.9 ×10⁻⁶ cm/s.

`C[C@H](Oc1ccc(S(C)(=O)=O)cc1C(=O)N1Cc2cccc(C#N)c2C1)C(F)(F)F` showed an EC50 [1] greater than 30000 nM, an EC50 [2] of 770 nM and a solubility [3] of 259 µg/mL (≈ 591 µM). It also gave a Papp [4] of 0.8 ×10⁻⁶ cm/s.
